Compound activity from PubChem BioAssay.
MrgX1 allo act: allosterically activates human MrgX1 receptor signaling; B-score at 10 µM; MrgX1-HEK293, Fluo-4 calcium flux, FDSS; stronger effect = higher value; AID 588675; 310,000 tested, 0.63% active;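 active means plate-corrected calcium response at least 3 library SD above typical, normal starting fluorescence, not activating the receptor alone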;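 further: compound read alongside a low EC10 to EC30 dose of BAM8-22 agonist; peak minus trough fluorescence over baseline measured at the second addition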
MrgX1 antag: human MrgX1 receptor antagonism, primary screen; AID 588676; B-score at 10 µM; 310,000 tested, 1.3% active; Q96LB2; MRGX1-HEK293 calcium flux, Fluo-4, BAM8-22 antagonism; stronger effect = lower value;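 active means calcium-response B-score plate-corrected more than 3 library SD below zero, starting fluorescence within 5 deviations, no agonist response on first addition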;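 further: peak minus trough fluorescence over baseline after final BAM8-22 challenge near maximal dose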
RGS4 pot: potentiators or activators of RGS4 | 310,000 tested, 0.92% active | HEK293 M3R/inducible RGS4, carbachol calcium flux Fluo4; stronger effect = lower value | AID 463111 | B-score at 10 µM;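 active means B-score of the integrated calcium signal more than 4 SD below the library mean, with starting fluorescence not abnormally high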;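 further: negative B-score means reduced calcium response which marks RGS4 activation or potentiation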
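Reagent: ECmax carbachol challenge; Test system: M3R-expressing HEK293 line, RGS4 induced by doxycycline; Schedule: overnight RGS4 induction, 30 min dye load 37 °C, 20 min compound RT; Detection: calcium dye Fluo4 fluorescence; Read-out: Agonist-evoked peak-minus-minimum fluorescence over baseline, integrated ratio, B score.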
MrgX1 agonist: agonists of human MrgX1 receptor | MrgX1-HEK293 cells, Fluo-4 calcium fluorescence, agonist mode; stronger effect = higher value | B-score at 10 µM | 310,000 tested, 0.44% active;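 active means calcium response B-score plate-corrected fluorescence ratio at least 3 library SD, with starting fluorescence B-score inside 5 SD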
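Test system: HEK293 cells stably expressing human MrgX1 receptor; Input: fifteen thousand cells per well; Dosing: compound delivered in addition one of three; Schedule: overnight seeding, then 1 h dark dye loading; Technique: Fluo-4 NW calcium fluorescence; Measure: B-scored fluorescence response ratio; Controls: positive and negative controls per plate.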
RGS4 block: inhibitors of human RGS4; B-score at 10 µM; P49798; HEK293 M3R/RGS4 inducible, Fluo-4 calcium flux; stronger effect = higher value; triggered by carbachol at its EC20; 310,000 tested, 0.45% active;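 active means B-score, a plate-corrected calcium signal, over three deviations above library mean, with baseline fluorescence within five deviations of library mean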;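 further: RGS4 expression induced by doxycycline in cells with stable M3 receptor; B-score is computed from the integrated fluorescence ratio over baseline after carbachol; higher B-score means a larger calcium signal and so more RGS4 inhibition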
Target sequence (P49798 whole entry, looked up): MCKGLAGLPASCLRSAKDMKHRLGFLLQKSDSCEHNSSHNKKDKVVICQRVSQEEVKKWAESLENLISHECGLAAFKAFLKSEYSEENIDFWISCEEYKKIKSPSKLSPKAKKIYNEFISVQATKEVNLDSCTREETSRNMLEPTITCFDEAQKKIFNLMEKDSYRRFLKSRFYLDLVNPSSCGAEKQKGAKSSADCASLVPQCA
MrgX1 ant reconf: confirmation of human MrgX1 receptor antagonists | shares compounds with MrgX1 antag | MrgX1-HEK293, BAM8-22 calcium flux, Fluo-4; stronger effect = lower value | remaining BAM8-22 calcium response % of control (stronger effect = lower value), % at 10 µM | 2,300 tested, 19% active;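 active means remaining agonist calcium response no higher than 100% minus 3 SD of agonist-only control wells, with starting fluorescence near control levels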;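 further: agonist BAM8-22 given at a near maximal EC90 to ECmax level; peak minus minimum fluorescence divided by baseline after agonist addition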
HEK293 Ca flux: activity in parental HEK293 cells lacking MrgX1; fluorescence ratio F(max-min)/F0 at 10 µM; Fluo-4 calcium fluorescence, FDSS; 4,000 tested, 2% active; shares compounds with MrgX1 antag;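 active means duplicate-averaged calcium fluorescence ratio at least three times the standard deviation of buffer wells, a nonspecific response in parental cells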
HEK293 Ca counter: MrgX1 allosteric activator counter-screen hit in parental HEK293 cells | parental HEK293 calcium flux, Fluo-4 fluorescence ratio; stronger effect = higher value | AID 624114 | fluorescence ratio F(max-min)/F0 at 10 µM | 4,000 tested, 0.4% active | shares compounds with MrgX1 antag;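 active means calcium fluorescence ratio, averaged over duplicates, at least 3 SD of the buffer-well ratio, meaning a nonspecific response in receptor-free cells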;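 further: untransfected parental HEK293 lacking MrgX1 used as counterscreen for MrgX1 allosteric activators; fluorescence change taken during the second addition on a kinetic imager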
HEK293 Ca cntr2: MrgX1 activator counter-screen hit in parental HEK293 cells. Fluo-4 calcium fluorescence (FDSS); stronger effect = higher value. fluorescence ratio F(max-min)/F0 at 10 µM. 4,000 tested, 8.7% active. shares compounds with MrgX1 antag;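 active means calcium fluorescence ratio at least three times the spread of buffer wells, meaning a non-specific response in parental cells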
* hit, by the source's call; i = inactive; / = no result given. Most compounds without a hit are left out; they make up all but 3.5% or so of the library.

SMILES | MrgX1 allo act | MrgX1 antag | RGS4 pot | MrgX1 agonist | RGS4 block | MrgX1 ant reconf | HEK293 Ca flux | HEK293 Ca counter | HEK293 Ca cntr2
Cc1ccc2c(c1)N(C(=O)CCC(=O)N1CCC(C(N)=O)CC1)CCO2 | i | i | i | i | i | / | / | / | /
COc1ccc(C(=O)c2cn[nH]c2-c2cc(C)ccc2O)cc1 | i | -4.5* | i | i | i | i | i | i | i
O=C(NCCc1ccccc1)C1CCN(C(=O)NCc2ccccc2)CC1 | i | -11* | i | i | i | i | i | i | i
Cc1ccccc1OCC(=O)Nc1nnc(COc2ccccc2)s1 | i | -8.2* | i | i | i | i | i | i | i
COc1ccccc1N1CCN(/N=C/C(Cl)=C/c2ccccc2)CC1 | i | i | i | i | i | / | / | / | /
Cc1ccc2c(Cl)c(C(=O)NCC3CCCO3)sc2c1 (stereo unspecified) | i | -4.6* | i | i | i | i | i | i | i
CC(C)N(CCNC(=O)COc1ccc2oc3c(c2c1)CCCC3)C(C)C | i | i | i | i | i | / | / | / | /
CCOC(=O)CN1C(=O)CN(c2ccc(C)cc2)C1=O | i | -5* | i | i | i | i | i | i | i
COc1ccc(CCN2CCCn3c2nc2c3c(=O)n(CC(C)C)c(=O)n2C)cc1OC | i | -6.1* | i | i | i | 68%* | i | i | i
Cc1coc2cc3oc(=O)c(CCC(=O)N4C[C@H]5C[C@@H](C4)c4cccc(=O)n4C5)c(C)c3cc12 | i | i | i | i | i | / | / | / | /
CC[n+]1c(/C=C/N(C)c2ccccc2)oc2ccccc21 | i | i | i | i | i | / | / | / | /
Cn1c(=O)oc2cc(S(=O)(=O)N3CCCC(C(=O)NCCN4CCOCC4)C3)ccc21 (stereo unspecified) | i | -4.6* | / | i | / | i | i | i | i
Cc1cccc(NC(=S)NC(C)C(c2ccccc2)N2CCN(C)CC2)c1C (stereo unspecified) | i | i | i | i | i | / | / | / | /
O=C(CSc1nc2ccccc2s1)NCC1CCCO1 (stereo unspecified) | i | -5.9* | i | i | i | i | i | i | i
CC1=C(C(N)=O)C(c2cccc(O)c2)n2nc(CCCO)nc2N1 (stereo unspecified) | i | -4.7* | i | i | i | i | i | i | i
COc1ccc(C(c2c(O)nc(SC)n(C)c2=O)c2c(O)nc(SC)n(C)c2=O)cc1O | i | -7.3* | i | i | i | i | i | i | i
Nc1cc(=O)[nH]c(SCc2nnnn2-c2ccc(Cl)cc2)n1 | i | -6.9* | i | i | i | i | i | i | i
O=C1CCC(C(=O)N2CCSCC2)CN1Cc1cccc(C(F)(F)F)c1 (stereo unspecified) | i | i | i | i | i | / | / | / | /
CC(CC(=O)N1CCN(S(=O)(=O)c2ccc(Cl)cc2)CC1)n1cncn1 (stereo unspecified) | i | i | i | i | i | / | / | / | /
COCCn1nnnc1C(c1ccc(OC)cc1)N1CCN(c2ccccc2F)CC1 (stereo unspecified) | i | -5.7* | i | i | i | i | i | i | i
CCN(CC)c1ccc(/C=N/NC(=O)c2cc(C)nc3ccccc23)cc1 | i | i | i | i | i | / | / | / | /
CCCOc1cccc(C2C(C(=O)c3ccc(C)o3)=C(O)C(=O)N2c2nc(C)c(C(C)=O)s2)c1 (stereo unspecified) | i | i | i | i | i | / | / | / | /
